Test: Toxicity liver stage against HepG2, at 10uM
Type: cell-based
Design: test concentration 10 uM, cell line HepG2-A16-CD81EGFP
Settings: human, HepG2-A16-CD81EGFP cells; read-out: INHIBITION
In short: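 Uninfected HepG2-A16-CD81EGFP cells, 3 × 10^3 per well, 1536-well, plated on prespotted compound at 10 μM final, parasite-free screening media added to match infected plates; puromycin 10 μM positive, DMSO 0.5% negative; run in parallel with 48 h PbLuc assay at 37 °C, 5% CO2; viability by CellTiter-Glo luminescence, normalized to controls.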

Row | SMILES | cytotoxicity at 10 µM [%]
1 | CCc1nc(CNC(=O)C2CCC(=O)N(Cc3ccccc3F)C2)no1 (configuration not stated) | -1.88
2 | CCC(NC(N)=O)c1ccccc1OCC(=O)N1CCCC1 (configuration not stated) | -8.29
3 | CCN1CC(COC(C)(C)C)Oc2ccncc2S1(=O)=O (configuration not stated) | -3.43
4 | COc1cc(C2CC(=O)Oc3cc(C)[nH]c(=O)c32)ccc1OCC(=O)O (configuration not stated) | -4.23
5 | Cc1ccc(C(=O)Nc2nnc(C(C)C)s2)c(-n2cnnn2)c1C | -0.649
6 | COc1ccc(C(=O)Nc2ccc3ncn(C(C)C)c(=O)c3c2)cc1 | 4.04
7 | CCc1cc(=O)[nH]c2nnc(SCC(=O)NC)n12 | -4.06
8 | CNC(=O)Cn1nc(C(C)C)c2cnn(C(C)(C)C)c2c1=O | -7.67
9 | COc1nn(C)cc1-c1nnc(SCc2cccnc2)n1C | -2.06
10 | CC(=O)Nc1ccc(CC(=O)N2CC(S(=O)(=O)C3CCCCC3)C2)cc1 | -12.8
11 | CCn1cc(C(=O)Nc2cc(C(=O)OC)ccc2C(=O)OC)cn1 | -1.2
12 | COc1ccc(OC)c(Sc2ncccc2C(=O)N(C)CCC#N)c1 | 13.3
13 | O=C(Cn1cc(-c2ccccc2)ncc1=O)Nc1nnc[nH]1 | 20.3
14 | CN(C(=O)Cn1nc(-c2ccc(F)cc2)ccc1=O)C1CCS(=O)(=O)C1 (configuration not stated) | -3.57
15 | CCn1nccc1CNC(=O)CCC1CCCC1 | 11.4
16 | CCn1nc(C)c(NC(=O)C(C)C)c1C | 1.73
17 | CCCN1CCN(c2nc(N)nc3c2nc(C)n3C)CC1 | -5.15
18 | Cc1noc(C)c1C(=O)N1CCC(c2cc3cnccc3[nH]2)CC1 | 7.07
19 | NC(=O)C1(Cc2ccccc2-c2cncnc2)CCCNC1 (configuration not stated) | 3.35
20 | CCc1cc(O)n2nc(C3CCN(C(=O)c4cccnc4)CC3)cc2n1 | 7.09
21 | O=C1CN(C(=O)C2CN(c3cccc(F)c3)CCO2)CCN1 (configuration not stated) | 5.37
22 | CCc1ncc(CN2CCc3nc4sc(C)cc4c(=O)n3CC2)cn1 | -6.47
23 | O=S(=O)(c1ccc(F)cc1)N1CCCCC1c1cc[nH]n1 (configuration not stated) | -3.55

Row | SMILES | cytotoxicity at 10 µM [%]
24 | O=C(c1cccc(F)c1)N1CCOC(c2nc(-c3ncccn3)no2)C1 (configuration not stated) | 5.3
25 | COc1ccc(C(C)NCc2ccnn2C)cc1Cn1cccn1 (configuration not stated) | 7.57
26 | Cn1cc(-c2noc(C3(C)CCOCC3)n2)cn1 | -5.65
27 | CCOC(C)c1nccn1CCC(=O)Nc1cc(C)on1 (configuration not stated) | 10.1
28 | Cc1cnn(CCNCc2cc(=O)n3cc(Cl)ccc3n2)c1 | 0.217
29 | CCN(CC)C(CNC(=O)c1ccnc(N(C)C)c1)c1ccsc1 (configuration not stated) | -149
30 | CC(NC(=O)NC1CCN(Cc2ccncc2)CC1)c1cccc(F)c1 (configuration not stated) | -12.5
31 | O=C(c1ccn(-c2ccc(F)cc2)n1)N(CCO)Cc1cccnc1 | 17.5
32 | CC(C)c1nc(CNc2ccc(N3CCC(CO)CC3)cn2)cs1 | -2.6
33 | c1ccc(C2(NCC3CNc4ccnn4C3)CCC2)cc1 (configuration not stated) | -5.34
34 | Cc1cccnc1NC(=O)c1ccc(F)c(S(=O)(=O)N2CCC2)c1 | 4.5
35 | O=C(CCCn1cccn1)N1CCCC(n2cncn2)C1 (configuration not stated) | 6.61
36 | COc1ccc(C(CC(=O)O)NC(=O)CCc2cccs2)cc1OC (configuration not stated) | -6.33
37 | Cc1nn(C)c(C)c1C1CCCN1CCOc1cccc(C#N)c1 (configuration not stated) | -8.41
38 | CCC(=O)N1CCCN(c2cncc(-n3nc(C)cc3C)n2)CC1 | -8.44
39 | CCc1ccc(CNC(=O)NC2CCCc3c2cnn3CCO)s1 (configuration not stated) | -6.78
40 | CS(=O)(=O)c1ccc(OCCNCc2ccc(F)cc2)cc1 | -8.86
41 | NC(=O)C(CNC(=O)CCc1ccsc1)Cc1ccc(F)cc1 (configuration not stated) | 21.2
42 | O=C(NCCOc1ncc(Cl)cc1Cl)NCc1ccncc1 | -1.86
43 | CCn1ccnc1CN1CCN(Cc2cnc(C)cn2)CC1C (configuration not stated) | -2.76
44 | CC(NC(=O)NCCNc1cccc(F)c1C#N)c1cccs1 (configuration not stated) | -1.31
45 | COCC(NC(=O)c1ccoc1)c1ccc(C)o1 (configuration not stated) | 3.6
46 | CCC1c2ccccc2CCN1C(=O)c1ccc(OC)nn1 (configuration not stated) | -12.8

Row | SMILES | cytotoxicity at 10 µM [%]
47 | Cc1nc(CN(CCS(C)(=O)=O)C(C)(C)C)no1 | -1.86
48 | CN(CC1CCCCC1)C(=O)c1cn(C)nc1-c1cccnc1 | 2.2
49 | O=C(NCCCn1ccnc1)c1csc2c1CCCC2 | -2.96
50 | Cc1ccsc1CNC(=O)NC1CCCc2c1cnn2CCO (configuration not stated) | 3.33
51 | COCCNC(=O)C[C@@H]1COC[C@H]2CN(C(=O)COC)C[C@@H]12 | -96.5
52 | COC[C@@]12CCO[C@@H]1CCN(C(=O)C1CCOCC1)C2 | -106
53 | CCS(=O)(=O)N1CCC2(CCN(Cc3ccc(C)o3)C2)C1 (configuration not stated) | -116
54 | CC(=O)Nc1nc(C)c(S(=O)(=O)NCCc2cccnc2)s1 | -10.5
55 | CN1CCN2CCN(Cc3cc(=O)n4c5c(cccc35)CCC4)CC2C1 (configuration not stated) | 9.05
56 | CCCN1CCC(N2CCOC(Cc3cccc(OC)c3)C2)CC1 (configuration not stated) | 8.69
57 | CC(NC(=O)c1cn(CCC2CCCCC2)nn1)c1cnn(C)c1 (configuration not stated) | 6.2
58 | COc1ccc(-n2cccn2)c(CN2CCC3(CCCNC3)C2)c1 (configuration not stated) | -1.09
59 | Cc1ccc(C(=O)N2CCC3(CC2)c2ccccc2[C@@H](N)[C@@H]3O)c(=O)[nH]1 | -2.72
60 | CCCN1CCN(C(=O)c2cccc3cccnc23)[C@H]2CS(=O)(=O)C[C@H]21 | 4.36
61 | O=C(NCC(O)c1cccc(O)c1)C1CCN(C2CCCCC2)CC1 (configuration not stated) | 7.16
62 | c1ccc2c(c1)CC(Cc1cc(N3CCCC3)cnn1)CO2 (configuration not stated) | -6.03
63 | O=C(O)[C@@H]1CN(C(=O)c2ccc(Cl)cc2)C[C@H]1c1cccc(F)c1 | -132
64 | O=C(c1cn2cc(Cl)ccc2n1)N1CCC(CCn2cccn2)CC1 | -10.2
65 | O=C(c1cc(Cn2ccc3ccccc32)[nH]n1)N1CCCCC1CO (configuration not stated) | 6.03
66 | COCCN(Cc1cccc(OCCO)c1)Cc1ccccc1F | -9.53
67 | CC1=C(C(=O)N2CCCC(Cn3cc(CO)nn3)C2)OCCO1 (configuration not stated) | 0.92
68 | COCCCN(Cc1cnc(-c2cccs2)nc1)C1CCN(C)CC1 | -3.85
69 | CN(Cc1n[nH]c(=O)n1CCc1ccccc1F)S(C)(=O)=O | -1.78

Row | SMILES | cytotoxicity at 10 µM [%]
70 | CC(NC(=O)Cc1cc2c(cc1Cl)OCCO2)c1ccncn1 (configuration not stated) | -6.29
71 | CC(C)c1cc(N2CCC[C@H](N)C2)n2nccc2n1 | -5.42
72 | COc1ccccc1N1CCC(N2CCOC(C(F)(F)F)C2)CC1 (configuration not stated) | -1.45
73 | CCn1cc(CN2CCC(c3ccncc3)CC2)cc1C#N | -5.38
74 | CCN(CC)C(=O)[C@@H]1C[C@H](NC(=O)c2cccn2C(C)C)CN1C | 7.57
75 | CCCOCC1CCN(C(=O)Cn2cccc(OC)c2=O)C1 (configuration not stated) | 5.88
76 | COCCn1cncc1Cn1ncc2ccccc2c1=O | 1.77
77 | Cn1ccc2cc(C(=O)N3CCOCC3)ccc21 | 1.91
78 | Cc1cc(-c2nnc(SCC(=O)O)n2C(C)c2ccccc2)nn1C (configuration not stated) | -1.1
79 | CCOC(=O)N1CC(C)=C(C)CN1C(=O)Nc1ccc(Cl)c(Cl)c1 | -0.113
80 | Cc1ncncc1C(=O)NCCn1nc2ccccn2c1=O | -6.89
81 | O=C(CCN1CCOC1=O)Nc1cnn(-c2ccccc2Cl)c1 | -3.39
82 | COc1ccccc1C(O)CNC(=O)NCc1csc(C)n1 (configuration not stated) | -5.34
83 | Cc1noc(C)c1S(=O)(=O)NC(=O)COc1cccc(C(C)C)c1 | -10.7
84 | NC(=O)CN1CCN(C(=O)c2cc(Cl)cc3cccnc23)CC1 | -9.19
85 | COc1cccc(-n2nnc(C(=O)N3CCC(C(N)=O)CC3)c2C)c1 | -6.66
86 | O=C(c1ccc(N2CCOCC2)nc1)N1CCCC(n2ccnc2)C1 (configuration not stated) | -18.2
87 | O=C(Cc1ccccc1)N1CCN(CC(O)c2ccc(F)cc2)CC1 (configuration not stated) | -13.8
88 | Cc1nn(C)c(C)c1C1CCCN1Cc1ccc(C(N)=O)cc1 (configuration not stated) | -1.01
89 | CC(NC(=O)N1CCC(c2ccccc2)CC1)c1nncn1C (configuration not stated) | -10.3
90 | Cn1nc2c(cc1=O)CN(Cc1nc(-c3cccnc3)no1)CC2 | -14.6
91 | Cc1cnn(CC(C)NCc2ccccc2OCc2cccnc2)c1 (configuration not stated) | -12.9
92 | CC(NCc1cccc(Cl)c1)c1ccc(OCC(=O)NC2CC2)cc1 (configuration not stated) | -12.2

Row | SMILES | cytotoxicity at 10 µM [%]
93 | c1cnn(CC2CN(c3ncnc4[nH]ccc34)CCO2)c1 (configuration not stated) | -8.81
94 | CC(=O)NCC1CCN(C(=O)NCCc2ccc(Cl)s2)CC1 | -6.19
95 | COc1cccc(COCC(=O)N2CCCC(n3cccn3)C2)c1 (configuration not stated) | -0.363
96 | CCn1cnnc1C1CCN(C(=O)c2cccc3c2ccn3C)CC1 | -8
97 | Cc1nc(C)n(CC2CN(Cc3cccnc3)CCO2)n1 (configuration not stated) | -5.38
98 | Cc1nc(C)c(C(=O)NCCNC(=O)Cc2cccc(F)c2)s1 | -8.45
99 | Cn1ccnc1CN1CCN(CC(=O)NCC(F)(F)F)CC1 | -10
100 | Cn1cnc2c1CCN(Cc1csc(-c3ccsc3)n1)C2 | -8.78
101 | O=C(Nc1cccc2c1CCCC2)C1CCCN1c1nccs1 (configuration not stated) | -4.15
102 | COCCOc1ncccc1C(=O)Nc1ccc(-n2cncn2)c(F)c1 | -0.138
103 | CCn1cc(NC(=O)NCC(C)O)cn1 (configuration not stated) | -4.84
104 | Cc1nccn1CC1CCCN1S(=O)(=O)Cc1ccccc1F (configuration not stated) | -3.33
105 | Cc1ccc2cc(C(=O)NCCn3nc4ccccn4c3=O)[nH]c2c1 | 2.95
106 | Cc1ccc(CN2CC[C@H]3[C@H](CO[C@H]3CN(C)C)C2)o1 | -129
107 | Cc1nn(CCO)c(C)c1CNC1CCOc2ccccc21 (configuration not stated) | 14.4
108 | CNC(=O)c1cc2c(nc1N(C)C)CCN(C)CC2 | -149
109 | CN(C)CCN1C(=O)CCC12CCN(C(=O)c1cccnc1)CC2 | 6.41
110 | O=C1COC2(COCCN(Cc3ccsc3)C2)CN1c1ccc(F)cc1 (configuration not stated) | 2.83
111 | COCC1CC2(CCN(CC3CC3)CC2)CN1Cc1ccccn1 (configuration not stated) | -97.4
112 | CSc1ccc(-c2cc(CN)nc3ccnn23)cc1 | -7.5

Reference: ChEMBL document CHEMBL4513216, “Probing the Open Global Health Chemical Diversity Library for Multistage-Active Starting Points for Next-Generation Antimalarials” (ACS Infect Dis, 2020)
